What was measured:
[1] = target: T1, Serine/threonine-protein kinase D1 (Homo sapiens) (UniProt Q15139); test: Inhibition of recombinant human full length GST-tagged PRKD1 expressed in baculovirus at 1 uM
T1 sequence (whole entry): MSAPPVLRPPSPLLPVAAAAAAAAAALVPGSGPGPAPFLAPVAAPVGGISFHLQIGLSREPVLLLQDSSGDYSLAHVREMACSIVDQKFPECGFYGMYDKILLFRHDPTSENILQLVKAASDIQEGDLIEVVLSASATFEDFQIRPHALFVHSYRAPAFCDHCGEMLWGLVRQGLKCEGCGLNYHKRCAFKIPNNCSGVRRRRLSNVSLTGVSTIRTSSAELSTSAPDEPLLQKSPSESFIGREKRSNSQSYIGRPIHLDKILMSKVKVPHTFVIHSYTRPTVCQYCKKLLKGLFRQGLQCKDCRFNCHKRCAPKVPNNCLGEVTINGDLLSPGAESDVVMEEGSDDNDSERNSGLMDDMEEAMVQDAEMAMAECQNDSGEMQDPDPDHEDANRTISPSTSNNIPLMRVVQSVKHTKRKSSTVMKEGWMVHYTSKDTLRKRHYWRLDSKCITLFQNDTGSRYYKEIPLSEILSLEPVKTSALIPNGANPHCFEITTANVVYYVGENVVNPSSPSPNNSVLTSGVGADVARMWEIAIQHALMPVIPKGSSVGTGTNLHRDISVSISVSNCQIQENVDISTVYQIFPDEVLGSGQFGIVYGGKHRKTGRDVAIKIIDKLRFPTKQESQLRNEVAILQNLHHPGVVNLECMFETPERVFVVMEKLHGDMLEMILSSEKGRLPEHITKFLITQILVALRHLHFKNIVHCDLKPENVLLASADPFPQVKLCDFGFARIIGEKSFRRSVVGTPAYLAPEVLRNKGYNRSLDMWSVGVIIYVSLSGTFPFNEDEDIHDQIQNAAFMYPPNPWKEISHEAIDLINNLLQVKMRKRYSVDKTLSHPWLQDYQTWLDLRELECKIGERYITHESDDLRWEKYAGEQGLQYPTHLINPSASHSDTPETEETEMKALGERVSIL
In short: (§1)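 Kinase panel of 386 kinases, each screened at a single concentration of 1 μM.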

[2] = target: Leucine-rich repeat serine/threonine-protein kinase 2 (Homo sapiens) (UniProt Q5S007); test: Inhibition of recombinant human full length GST-tagged catalytic LRRK2 expressed in baculovirus at 1 uM; in short: as §1
Chain of Leucine-rich repeat serine/threonine-protein kinase 2 (Homo sapiens) (Q5S007 whole entry): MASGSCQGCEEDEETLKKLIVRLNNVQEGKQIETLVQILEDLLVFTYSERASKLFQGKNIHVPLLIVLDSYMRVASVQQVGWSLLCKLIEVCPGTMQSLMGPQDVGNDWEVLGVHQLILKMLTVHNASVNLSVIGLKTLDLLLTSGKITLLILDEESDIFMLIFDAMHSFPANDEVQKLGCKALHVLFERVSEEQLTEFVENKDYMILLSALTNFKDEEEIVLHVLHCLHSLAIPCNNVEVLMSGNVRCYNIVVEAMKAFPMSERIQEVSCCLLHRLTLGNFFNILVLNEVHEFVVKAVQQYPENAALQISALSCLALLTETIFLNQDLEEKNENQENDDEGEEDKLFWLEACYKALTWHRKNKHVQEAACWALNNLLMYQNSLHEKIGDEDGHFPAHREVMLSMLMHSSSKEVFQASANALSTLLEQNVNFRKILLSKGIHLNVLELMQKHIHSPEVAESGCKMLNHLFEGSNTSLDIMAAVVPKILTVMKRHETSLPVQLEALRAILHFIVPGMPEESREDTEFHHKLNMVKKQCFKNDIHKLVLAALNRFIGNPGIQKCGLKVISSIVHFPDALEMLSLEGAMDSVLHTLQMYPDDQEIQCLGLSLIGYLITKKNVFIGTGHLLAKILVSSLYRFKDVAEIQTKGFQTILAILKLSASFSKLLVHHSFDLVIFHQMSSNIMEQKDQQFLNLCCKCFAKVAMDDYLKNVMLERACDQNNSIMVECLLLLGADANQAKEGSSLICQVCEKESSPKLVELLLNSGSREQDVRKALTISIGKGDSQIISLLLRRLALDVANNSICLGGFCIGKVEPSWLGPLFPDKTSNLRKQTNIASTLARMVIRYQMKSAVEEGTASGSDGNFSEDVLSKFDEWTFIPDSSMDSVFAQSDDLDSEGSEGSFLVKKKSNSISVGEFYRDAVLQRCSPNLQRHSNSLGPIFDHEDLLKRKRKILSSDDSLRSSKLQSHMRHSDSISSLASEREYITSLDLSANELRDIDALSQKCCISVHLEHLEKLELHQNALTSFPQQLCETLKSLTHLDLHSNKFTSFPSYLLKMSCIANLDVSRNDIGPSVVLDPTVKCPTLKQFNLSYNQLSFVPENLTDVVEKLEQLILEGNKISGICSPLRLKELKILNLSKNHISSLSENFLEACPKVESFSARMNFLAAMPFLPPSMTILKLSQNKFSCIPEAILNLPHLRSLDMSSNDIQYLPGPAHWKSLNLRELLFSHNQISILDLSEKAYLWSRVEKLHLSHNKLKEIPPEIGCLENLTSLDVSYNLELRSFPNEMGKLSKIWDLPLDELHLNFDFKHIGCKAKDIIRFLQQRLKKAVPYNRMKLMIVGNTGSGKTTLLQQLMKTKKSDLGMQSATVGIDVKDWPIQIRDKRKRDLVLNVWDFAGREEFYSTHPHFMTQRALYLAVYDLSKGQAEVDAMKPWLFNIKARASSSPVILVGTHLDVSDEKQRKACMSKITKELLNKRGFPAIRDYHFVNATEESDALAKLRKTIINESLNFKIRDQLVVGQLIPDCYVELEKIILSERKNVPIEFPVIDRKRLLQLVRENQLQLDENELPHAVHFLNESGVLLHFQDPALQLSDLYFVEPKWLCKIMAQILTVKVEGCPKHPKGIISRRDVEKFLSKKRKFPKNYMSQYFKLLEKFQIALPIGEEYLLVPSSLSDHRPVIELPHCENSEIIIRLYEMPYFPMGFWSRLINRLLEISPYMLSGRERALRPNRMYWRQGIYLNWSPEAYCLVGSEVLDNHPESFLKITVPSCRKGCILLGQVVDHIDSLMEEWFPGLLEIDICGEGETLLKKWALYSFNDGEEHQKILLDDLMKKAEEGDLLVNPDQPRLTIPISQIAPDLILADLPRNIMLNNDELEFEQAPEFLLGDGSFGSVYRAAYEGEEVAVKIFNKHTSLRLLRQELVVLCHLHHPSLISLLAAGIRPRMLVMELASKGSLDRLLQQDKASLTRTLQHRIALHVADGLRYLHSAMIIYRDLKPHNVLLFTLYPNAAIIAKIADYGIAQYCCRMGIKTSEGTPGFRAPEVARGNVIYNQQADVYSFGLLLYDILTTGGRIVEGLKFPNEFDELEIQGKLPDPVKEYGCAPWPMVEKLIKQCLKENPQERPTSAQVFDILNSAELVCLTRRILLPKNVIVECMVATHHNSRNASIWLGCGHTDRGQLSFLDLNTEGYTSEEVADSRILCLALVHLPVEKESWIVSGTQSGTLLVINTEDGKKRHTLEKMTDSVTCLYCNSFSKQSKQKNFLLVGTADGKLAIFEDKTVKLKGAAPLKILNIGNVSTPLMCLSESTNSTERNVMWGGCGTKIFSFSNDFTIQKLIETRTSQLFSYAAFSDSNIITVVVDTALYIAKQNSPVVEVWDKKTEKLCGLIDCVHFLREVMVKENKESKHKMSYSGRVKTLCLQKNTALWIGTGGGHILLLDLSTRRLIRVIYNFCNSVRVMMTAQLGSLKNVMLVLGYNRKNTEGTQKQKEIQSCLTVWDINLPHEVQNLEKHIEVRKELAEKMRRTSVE

[3] = Volume of distribution at steady state in CD1 mouse at 3 mg/kg, iv by LC/MS/MS analysis; type: ADME, organism-based; conditions: in vivo, read-out: Vdss
In short: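 Mouse pharmacokinetics after a single iv dose of 3 mg/kg in 10% HPbCD + 5% dextrose in WFI at pH 4. Plasma clearance, half-life and steady-state volume of distribution were derived.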

[4] = AUC in CD1 mouse at 50 mg/kg, po administered via gavage by LC/MS/MS analysis; type: ADME, organism-based; conditions: in vivo
In short: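 Mouse pharmacokinetics after oral dosing at 10 or 50 mg/kg. The 10 mg/kg dose was given in 10% HPbCD + 5% dextrose in WFI at pH 4. The 50 mg/kg dose was given in 5% SBECD in WFI at pH 2. Plasma exposure (AUC), half-life and oral bioavailability were derived.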

Mus musculus = test: In vivo inhibition of JAK1 in tumors of human NCI-H1975 cells xenografted in NCr nude mouse assessed as decrease in STAT3 phosphorylation at 50 mg/kg, po after 2 hrs by ELISA; type: functional, organism-based
In short: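 NCI-H1975 xenograft-bearing mice received single oral gavage doses of 1, 3, 10, 30, 50 or 100 mg/kg. Animals were sacrificed at 2 h, with an extra 6 h group at 50 mg/kg. Tumour pSTAT3 was measured as % inhibition, and plasma drug concentration was measured in parallel. Significance was tested by Student's t-test versus vehicle control.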

A549 = test: Antiproliferative activity against human A549 cells after 48 hrs by Alamar Blue based assay; type: functional; conditions: A549, 48 h
In short: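 Antiproliferation assay in A549 cells, reported as GI50.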

[5] = target: T2, Tyrosine-protein kinase JAK3 (Homo sapiens) (UniProt P52333); test: Inhibition of recombinant human GST-tagged JAK3 (781 to 1124 residues) expressed in baculovirus at 1 uM
T2 sequence (whole entry): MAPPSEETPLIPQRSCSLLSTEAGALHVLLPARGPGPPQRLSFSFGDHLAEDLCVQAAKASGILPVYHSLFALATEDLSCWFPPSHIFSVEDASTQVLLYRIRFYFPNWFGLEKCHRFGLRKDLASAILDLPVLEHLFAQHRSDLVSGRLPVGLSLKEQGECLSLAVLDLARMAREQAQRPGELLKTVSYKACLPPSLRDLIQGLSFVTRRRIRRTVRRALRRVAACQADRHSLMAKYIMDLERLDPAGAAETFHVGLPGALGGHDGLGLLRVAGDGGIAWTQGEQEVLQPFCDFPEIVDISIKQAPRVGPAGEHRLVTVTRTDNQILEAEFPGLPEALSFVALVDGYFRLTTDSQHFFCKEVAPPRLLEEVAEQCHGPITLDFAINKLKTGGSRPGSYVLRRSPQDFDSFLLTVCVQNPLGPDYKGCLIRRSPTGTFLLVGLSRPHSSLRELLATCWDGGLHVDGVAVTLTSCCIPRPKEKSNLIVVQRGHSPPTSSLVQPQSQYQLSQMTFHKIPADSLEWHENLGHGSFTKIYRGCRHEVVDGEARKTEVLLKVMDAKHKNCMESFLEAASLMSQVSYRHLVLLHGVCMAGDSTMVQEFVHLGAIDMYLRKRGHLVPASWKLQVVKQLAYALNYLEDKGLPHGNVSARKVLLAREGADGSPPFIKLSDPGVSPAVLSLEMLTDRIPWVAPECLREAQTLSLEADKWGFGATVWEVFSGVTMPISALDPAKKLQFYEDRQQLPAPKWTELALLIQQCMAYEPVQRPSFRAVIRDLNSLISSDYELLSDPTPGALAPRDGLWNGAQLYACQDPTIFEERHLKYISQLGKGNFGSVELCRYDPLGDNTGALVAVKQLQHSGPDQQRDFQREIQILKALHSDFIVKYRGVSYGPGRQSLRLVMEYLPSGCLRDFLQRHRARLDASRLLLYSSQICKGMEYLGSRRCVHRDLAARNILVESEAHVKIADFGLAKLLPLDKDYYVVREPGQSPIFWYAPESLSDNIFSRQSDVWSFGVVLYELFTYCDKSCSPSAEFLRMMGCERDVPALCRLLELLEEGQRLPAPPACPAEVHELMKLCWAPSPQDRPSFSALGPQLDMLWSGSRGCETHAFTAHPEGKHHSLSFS
In short: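 Single-concentration screen at 1 μM across a panel of 386 kinases to profile broad kinase selectivity.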

[6] = target: T3, Tyrosine-protein kinase JAK3 (Homo sapiens, UniProt P52333); test: Inhibition of recombinant human JAK3 (781 to 1124 residues) expressed in insect cells using 5FAM-GEEPLYWSFPAKKK-NH2 as substrate after 10 mins by caliper assay
T3 sequence (P52333 whole entry): T2 sequence (whole entry)
In short: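 Biochemical kinase inhibition IC50 measured at 5 mM ATP. Values are the geometric mean of at least two independent experiments.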

SMILES: CC[C@@H](C)Nc1nc(Nc2cc(N3C[C@@H]4C[C@H]3CN4C)cnc2F)ncc1C
- inhibition [1]: 73%
- inhibition [2]: 71%
- Vd [3]: 10.3 L/kg
- AUC [4]: 18.9 µM·h
- inhibition (Mus musculus): Dose-dependent effect
- GI50 (A549): > 10 µM
- inhibition [5]: 46%
- IC50 [6]: > 30 µM

— ChEMBL document CHEMBL4138312 (J Med Chem, 2018)
